Experimental data from ChEMBL document CHEMBL5108029, “SILAC-based chemoproteomics reveals a neoligan analogue as an anti-inflammatory agent targeting IRGM to ameliorate cytokine storm” (Eur J Med Chem, 2022).
The source made the active and inactive calls. No cut-off for these calls is given here.

Experiments:
[1] = Inhibition of cytokine storm in CLP-induced sepsis C57BL/6J mouse model assessed as disruption of Th1 and Th2 cells imbalance by measuring CD4+IL4-negative cells at 100 mg/kg by flow cytometry (reference value: 95.3%); assay type: functional; design: scale not given: the % may be the effect or the level left
CD4+ve Th [2] = assay: Inhibition of cytokine storm in ConA/1L-12-stimulated C57BL/6 mouse CD4+ T-lymphocytes assessed as reduction in Th1 cell differentiation by measuring proportion of CD4+IFNgamma-positive cells at 500 nM incubated for 48 hrs by flow cytometry (reference value: 69%); assay type: functional; design: scale not given: the % may be the effect or the level left
Procedure, shortened: (§1)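 Splenocytes from C57BL/6 mice after erythrocyte lysis, filtration and counting. Cultured in complete medium with ConA and IL-2 under Th1, Th2 or Th17 differentiation conditions with compound for 48 h. Then PMA, ionomycin and GolgiStop (1:1000) for 4 h. CD4 and intracellular cytokines stained and read by flow cytometry.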

Mus musculus [3] = assay: Anti-inflammatory activity against CLP-induced sepsis C57BL/6J mouse model assessed as proportion of Tr1 cells producing IL-10 at 100 mg/kg by flow cytometry (reference value: 24.5%); assay type: functional
RAW264.7 [4] = assay: Anti-inflammatory activity against LPS-stimulated mouse RAW264.7 cells assessed as TNF-alpha expression of M1 macrophages at 100 nM incubated for 48 hrs in presence of LPS by flow cytometry (reference value: 82.1%); assay type: functional
Procedure, shortened: (§2)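 RAW 264.7 cells in DMEM with 10% heat-inactivated FBS at 37 °C, 5% CO2, subcultured at 70–80% confluence. Seeded at 1 × 10^6 cells/mL in medium with 1 μg/mL LPS, with compound at final 100 nM or 500 nM. After 48 h, M1 differentiation and TNF-α are read by flow cytometry.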

[5] = target: T1, Immunity-related GTPase family M protein (Homo sapiens) (UniProt A1A4Y4); assay: Binding affinity to IRGM (unknown origin) by gene ontology analysis
T1 sequence (whole entry): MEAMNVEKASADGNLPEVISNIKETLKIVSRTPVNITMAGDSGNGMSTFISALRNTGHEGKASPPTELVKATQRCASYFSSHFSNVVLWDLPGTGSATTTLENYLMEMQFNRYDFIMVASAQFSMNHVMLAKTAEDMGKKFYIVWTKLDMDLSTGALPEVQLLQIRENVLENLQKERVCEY

[6] = Inhibition of cytokine storm in CLP-induced sepsis C57BL/6J mouse model assessed as disruption of Th1 and Th2 cells imbalance by measuring CD4+IFNgamma-negative cells at 100 mg/kg by flow cytometry (reference value: 26.3%); assay type: functional; design: scale not given: the % may be the effect or the level left
[7] = target: T1, Immunity-related GTPase family M protein (Homo sapiens); assay: Binding affinity to IRGM (unknown origin) assessed as protection of protein from temperature-dependent denaturation at 100 uM by CETSA analysis
Mus musculus [8] = assay: Anti-inflammatory activity against CLP-induced sepsis C57BL/6J mouse model assessed as proportion of Foxp3-positive Treg cells at 100 mg/kg by flow cytometry (reference value: 2.08%); assay type: functional
RAW264.7 [9] = assay: Anti-inflammatory activity against LPS-stimulated mouse RAW264.7 cells assessed as reduction in TNF-alpha expression of M1 macrophages at 100 to 500 nM incubated for 48 hrs in presence of LPS by flow cytometry; assay type: functional, cell-based; conditions: dose 100-500 nM; procedure, shortened: as §2
RAW264.7 [10] = assay: Anti-inflammatory activity against LPS-stimulated mouse RAW264.7 cells assessed as proportion of polarized M1 macrophages at 500 nM incubated for 48 hrs in presence of LPS by flow cytometry (reference value: 90.3%); assay type: functional; procedure, shortened: as §2
CD4+ve Th [11] = assay: Inhibition of cytokine storm in ConA/1L-12-stimulated C57BL/6 mouse CD4+ T-lymphocytes assessed as reduction in Th1 cell differentiation by measuring proportion of CD4+IFNgamma-negative cells at 500 nM incubated for 48 hrs by flow cytometry (reference value: 31%); assay type: functional; design: scale not given: the % may be the effect or the level left; procedure, shortened: as §1
CD4+ve Th [12] = assay: Cytotoxicity against C57BL/6 mouse CD4+ T-lymphocytes at 500 nM measured upto 48 hrs; assay type: toxicity, cell-based; conditions: 0.5 µM
[13] = Inhibition of cytokine storm in CLP-induced sepsis C57BL/6J mouse model assessed as reduction in Th17 cell differentiation by measuring CD4+IL17A-positive cells at 100 mg/kg by flow cytometry (reference value: 49.8%); assay type: functional; design: scale not given: the % may be the effect or the level left
Mus musculus [14] = assay: Anti-inflammatory activity against CLP-induced sepsis C57BL/6J mouse model assessed as reduction in edema and hepatocyte necrosis at 100 mg/kg by Hematoxylin and eosin staining based analysis; assay type: functional, organism-based
Procedure, shortened: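 Liver tissue from CLP-septic C57BL/6J male mice (8–10 wk), stained with H&E and examined for edema and hepatocyte necrosis.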

Mus musculus [15] = assay: Anti-inflammatory activity against CLP-induced sepsis C57BL/6J mouse model assessed as proportion of neutrophils at 100 mg/kg by flow cytometry (reference value: 6.6%); assay type: functional
RAW264.7 [16] = assay: Anti-inflammatory activity against LPS-stimulated mouse RAW264.7 cells assessed as TNF-alpha expression of M1 macrophages at 500 nM incubated for 48 hrs in presence of LPS by flow cytometry (reference value: 82.1%); assay type: functional; procedure, shortened: as §2
CD4+ve Th [17] = assay: Inhibition of cytokine storm in ConA/1L-12-stimulated C57BL/6 mouse CD4+ T-lymphocytes assessed as reduction in Th2 cell differentiation by measuring proportion of CD4+IL4-positive cells at 500 nM incubated for 48 hrs by flow cytometry (reference value: 67.6%); assay type: functional; design: scale not given: the % may be the effect or the level left; procedure, shortened: as §1
[18] = target: T2, Immunity-related GTPase family M protein 1 (Mus musculus) (UniProt Q60766); assay: Binding affinity to IRGM in LPS-stimulated mouse RAW264.7 cells at 100 uM preincubated with LPS for 48 hrs followed by incubation with compound for 3 hrs by immunoblot analysis; assay type: cell-based
T2 sequence (whole entry): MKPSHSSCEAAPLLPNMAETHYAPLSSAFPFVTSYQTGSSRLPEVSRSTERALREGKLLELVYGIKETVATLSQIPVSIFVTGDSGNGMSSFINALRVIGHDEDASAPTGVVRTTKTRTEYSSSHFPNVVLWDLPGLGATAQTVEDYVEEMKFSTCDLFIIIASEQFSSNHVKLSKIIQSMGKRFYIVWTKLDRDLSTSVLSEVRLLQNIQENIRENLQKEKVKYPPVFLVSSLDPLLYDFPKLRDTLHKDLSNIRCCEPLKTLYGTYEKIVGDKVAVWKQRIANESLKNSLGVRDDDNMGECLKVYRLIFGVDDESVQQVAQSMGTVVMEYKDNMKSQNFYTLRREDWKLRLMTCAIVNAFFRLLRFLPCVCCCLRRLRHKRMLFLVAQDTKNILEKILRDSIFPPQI
Procedure, shortened: (§3)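 Lysates of LPS-polarized (1 μg/mL, 48 h) RAW 264.7 cells at 2 mg/mL, incubated 3 h at room temperature with 100 μM probe 10 plus competitor at 10–100 μM. Then UV 365 nm crosslinking, click with biotin-azide, streptavidin pull-down, and immunoblotting for IRGM.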

[19] = Inhibition of cytokine storm in CLP-induced sepsis C57BL/6J mouse model assessed as disruption of Th1 and Th2 cells imbalance by measuring CD4+IFNgamma-positive cells at 100 mg/kg by flow cytometry (reference value: 73.7%); assay type: functional; design: scale not given: the % may be the effect or the level left
[20] = Inhibition of cytokine storm in CLP-induced sepsis C57BL/6J mouse model assessed as reduction in Th17 cell differentiation by measuring CD4+IL17A-negative cells at 100 mg/kg by flow cytometry (reference value: 50.2%); assay type: functional; design: scale not given: the % may be the effect or the level left
RAW264.7 [21] = assay: Anti-inflammatory activity against LPS-stimulated mouse RAW264.7 cells assessed as reduction in M1 polarization of macrophages at 100 to 500 nM incubated for 48 hrs in presence of LPS by flow cytometry; assay type: functional, cell-based; conditions: dose 100-500 nM; procedure, shortened: as §2
Mus musculus [22] = assay: Anti-inflammatory activity against CLP-induced sepsis C57BL/6J mouse model assessed as proportion of M1 macrophages at 100 mg/kg by flow cytometry (reference value: 98.4%); assay type: functional
[23] = Inhibition of cytokine storm in CLP-induced sepsis C57BL/6J mouse model assessed as disruption of Th1 and Th2 cells imbalance by measuring CD4+IL4-positive cells at 100 mg/kg by flow cytometry (reference value: 4.69%); assay type: functional; design: scale not given: the % may be the effect or the level left
RAW264.7 [24] = assay: Anti-inflammatory activity against LPS-stimulated mouse RAW264.7 cells assessed as proportion of polarized M1 macrophages at 100 nM incubated for 48 hrs in presence of LPS by flow cytometry (reference value: 90.3%); assay type: functional; procedure, shortened: as §2
[25] = target: T1, Immunity-related GTPase family M protein (Homo sapiens); assay: Binding affinity to IRGM (unknown origin) assessed as protection of protein from pronase proteolysis by DARTS analysis; conditions: dose 1-100 µM, DDE = dose-dependent effect
Procedure, shortened: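 DARTS: samples treated with compound at 1–100 μM, then digested with pronase; IRGM detected by immunoblot.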

CD4+ve Th [26] = assay: Inhibition of cytokine storm in ConA/1L-12-stimulated C57BL/6 mouse CD4+ T-lymphocytes assessed as reduction in Th17 cell differentiation by measuring proportion of CD4+IL17A-negative cells at 500 nM incubated for 48 hrs by flow cytometry (reference value: 31.6%); assay type: functional; design: scale not given: the % may be the effect or the level left; procedure, shortened: as §1
CD4+ve Th [27] = assay: Inhibition of cytokine storm in ConA/1L-12-stimulated C57BL/6 mouse CD4+ T-lymphocytes assessed as reduction in Th17 cell differentiation by measuring proportion of CD4+IL17A-positive cells at 500 nM incubated for 48 hrs by flow cytometry (reference value: 68.4%); assay type: functional; design: scale not given: the % may be the effect or the level left; procedure, shortened: as §1
[28] = target: T2, Immunity-related GTPase family M protein 1 (Mus musculus); assay: Binding affinity to IRGM in LPS-stimulated mouse RAW264.7 cells by competitive pull down based immunoblot analysis; assay type: cell-based; conditions: dose 10-100 µM, DDE = dose-dependent effect; procedure, shortened: as §3
CD4+ve Th [29] = assay: Inhibition of cytokine storm in ConA/1L-12-stimulated C57BL/6 mouse CD4+ T-lymphocytes assessed as reduction in Th2 cell differentiation by measuring proportion of CD4+IL4-negative cells at 500 nM incubated for 48 hrs by flow cytometry (reference value: 32.4%); assay type: functional; design: scale not given: the % may be the effect or the level left; procedure, shortened: as §1
[30] = target: T2, Immunity-related GTPase family M protein 1 (Mus musculus); assay: Binding affinity to IRGM in LPS-stimulated mouse RAW264.7 cells at 100 uM preincubated with LPS for 48 hrs followed by incubation with compound for 3 hrs by SILAC-pull down based analysis; assay type: cell-based
Procedure, shortened: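 RAW 264.7 cells were SILAC heavy- or light-labeled and polarized with 1 μg/mL LPS for 48 h. Lysates at 2 mg/mL in PBS: heavy with probe 10 (100 μM), light with 100 μM competitor, 3 h at room temperature. Then 365 nm UV at 4 °C and click with biotin-azide (final 500 μM) and Cu+ (final 1 mM) for 3 h. Acetone precipitation, streptavidin bead capture, SDS-PAGE and MS; Heavy/Light ratios by MaxQuant.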

Row | SMILES | Activity (CD4+ve Th [2]) [%] | Activity (RAW264.7 [4]) [%] | Activity (RAW264.7 [9]) | Activity (RAW264.7 [10]) [%] | Activity (CD4+ve Th [11]) [%] | Activity (CD4+ve Th [12]) | Activity (RAW264.7 [16]) [%] | Activity (CD4+ve Th [17]) [%] | Activity (RAW264.7 [21]) | Activity (RAW264.7 [24]) [%] | Activity (CD4+ve Th [26]) [%] | Activity (CD4+ve Th [27]) [%] | Activity (CD4+ve Th [29]) [%] | also measured
1 | C=CCc1cc2c(cc1O)O[C@H](c1ccc(OC)c(OC)c1)[C@H]2C | 42.8 | 19.5 | Active | 83.2 | 57.2 | Non-Toxic | 22.8 | 35.1 | Active | 82.9 | 57.7 | 42.3 | 64.9 | Activity [1]: 98.5%; Activity (Mus musculus [3]): 11.2%; Activity [5]: Active; Activity [6]: 88.7%; Activity [7]: Active; Activity (Mus musculus [8]): 0.53%; Activity [13]: 17.5%; Activity (Mus musculus [14]): Active; Activity (Mus musculus [15]): 1.09%; Activity [18]: Active; Activity [19]: 11.3%; Activity [20]: 82.5%; Activity (Mus musculus [22]): 71.3%; Activity [23]: 1.53%; Activity [25]: Dde; Activity [28]: Dde; Activity [30]: Active
2 | C=CCC1=C[C@]2(OC)C(=CC1=O)O[C@H](c1ccc(OC)c(OC)c1)[C@H]2C | 24.3 |  | Active |  | 75.7 | Non-Toxic |  | 14.3 |  |  | 78.6 | 21.4 | 85.7 | 
3 | C[C@]12CCC(=O)C=C1CC[C@@H]1[C@@H]2[C@@H](O)C[C@@]2(C)[C@H]1CC[C@]2(O)C(=O)CO |  |  | Active |  |  |  |  |  |  |  |  |  |  | 
4 | COc1ccc(/C=C/COc2cccc(O)c2)cc1OC | 25.1 |  | Active |  | 74.9 | Non-Toxic |  | 24 |  |  | 74.1 | 25.9 | 76 | 
5 | C=CCOc1cccc(OC/C=C/c2ccc(OC)c(OC)c2)c1 | 25.6 |  | Active |  | 74.4 | Non-Toxic |  | 14.8 | Active |  | 76.1 | 23.9 | 85.2 | 
6 | C#CCCC1(CCOc2cc3c(cc2CC=C)[C@H](C)[C@@H](c2ccc(OC)c(OC)c2)O3)N=N1 |  | 28.9 |  | 82.6 |  |  | 26.6 |  |  | 81.8 |  |  |  | 
